# Key:
# HIV-1 BaL = assay type: cell-based; conditions: Human immunodeficiency virus 1, BAL, TZM-bl, 48 h
# [1] = Partition coefficients, 1-octanol / PBS pH 7.4, shake flask; assay type: physicochemical; conditions: 1-octanol / PBS pH 7.4, 20 °C
# How it was run: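 Shake-flask (OECD) partitioning between 1-octanol and PBS pH 7.4 at 20 °C, run in triplicate with three different organic:aqueous volume ratios. Analyte was kept below 2.0 mM in each phase. Phases were separated by centrifugation and quantified by C-18 reverse-phase HPLC (35 °C, UV 300 nm) against 8-point standard curves (0.005–1.000 mg/mL). For the ionizable parent drug, the value is a distribution coefficient.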
# [2] = pKa determination by UV–vis titration; assay type: physicochemical; conditions: neutral pH
# [3] = cited from earlier work
structure (smiles),measurement,setting,value
"Cc1nnc(C(=O)NC(C)(C)c2nc(C(=O)NCc3ccc(F)cc3)c(O)c(=O)n2C)o1 [RAL, raltegravir]",IC50,HIV-1 BaL,4.5 ± 0.5 nM
same,apparent POW (distribution coefficient),[1],2.0
same,ionized fraction,[2],> 85%
same,aqueous solubility,[3]; neutral form,1300 µg/mL
Cc1cc(C)c(Nc2ccnc(Nc3ccc(C#N)cc3)n2)c(C)c1 [dapivirine],reported aqueous solubility,[3],< 10 µg/mL
O=C1Nc2ccc(Cl)cc2[C@@](C#CC2CC2)(C(F)(F)F)O1 [efavirenz],reported aqueous solubility,[3],< 10 µg/mL
Cc1cccc(C)c1OCC(=O)N[C@@H](Cc1ccccc1)[C@@H](O)C[C@H](Cc1ccccc1)NC(=O)[C@H](C(C)C)N1CCCNC1=O [liponavir],reported aqueous solubility,[3],< 10 µg/mL
